Results from ChEMBL document CHEMBL1126114, “A novel orally active inhibitor of IL-1 generation: synthesis and structure-activity relationships of 3-(4-hydroxy-1-naphthalenyl)-2-propenoic acid derivatives” (J Med Chem, 1992).

What was measured:
Assay type in all cases: functional
Rattus norvegicus [1] = test: Inhibitory activity against Granuloma on CMC-LPS air-pouch model at 3 mg/kg by oral administration
Procedure, shortened: (§1)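 Rat CMC-LPS air pouch (air, 2% CMC-Na, then LPS 5 ng). Oral dosing in 0.5% methyl cellulose 2 h before LPS. Granuloma wet weight determined 5 days after LPS; % inhibition versus control, with an LPS-free group included.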

Rattus norvegicus [2] = test: Inhibitory activity against IL-1 on CMC-LPS air-pouch model at 3 mg/kg by oral administration
Procedure, shortened: (§2)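 Rat CMC-LPS air pouch: air s.c., 2% CMC-Na 24 h later, LPS 5 ng 24 h after that. Compound given orally in 0.5% methyl cellulose 2 h before LPS. Exudate collected at 4 h; IL-1 (extra- plus intracellular) read by LAF assay against a recombinant human IL-1α curve.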

Rattus norvegicus [3] = test: The compound was tested for IL-1 generation on CMC-LPS air-pouch model at 3 mg/kg by oral administration
Procedure, shortened: (§3)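 Rats got 10 mL subcutaneous dorsal air, then 6 mL sterile 2% (w/v) CMC-Na in saline into the pouch 24 h later, then 5 ng LPS in 0.5 mL saline 24 h after that. Compound given orally as a suspension in 0.5% methyl cellulose 2 h before LPS. Exudate collected 4 h after LPS. Extra- plus intracellular IL-1 measured by LAF assay against a human recombinant IL-1α curve. Percent inhibition versus control; five rats per group.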

Rattus norvegicus [4] = test: The compound was tested for Granuloma generation on CMC-LPS air-pouch model at 3 mg/kg by oral administration; procedure, shortened: as §1
Rattus norvegicus [5] = test: Inhibitory activity against PGE-2 on CMC-LPS air-pouch model at 3 mg/kg by oral administration
Procedure, shortened: (§4)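 Rat CMC-LPS air pouch (air, 2% CMC-Na, then LPS 5 ng). Oral dosing in 0.5% methyl cellulose 2 h before LPS. PGE2 in the exudate supernatant collected 4 h after LPS, measured by radioimmunoassay.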

Rattus norvegicus [6] = test: % inhibition against arthritis on adjuvant-untreated paw in rats at 1 mg/kg by oral administration
Procedure, shortened: (§5)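 Adjuvant arthritis in rats; drug given orally once daily from the first day of adjuvant treatment. Swelling of the adjuvant-untreated paw measured by plethysmometer on day 15 after adjuvant; % inhibition versus control. Mean ± SEM of 6–10 animals; significance versus control.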

Rattus norvegicus [7] = test: Inhibitory activity against Granuloma on CMC-LPS air-pouch model at 2.5 mg/kg by oral administration; procedure, shortened: as §1
Rattus norvegicus [8] = test: Inhibitory activity against IL-1 on CMC-LPS air-pouch model at 10 mg/kg by oral administration; procedure, shortened: as §2
Rattus norvegicus [9] = test: Inhibitory activity against Granuloma on CMC-LPS air-pouch model at 10 mg/kg by oral administration; procedure, shortened: as §1
Rattus norvegicus [10] = test: The compound was tested for IL-1 generation on CMC-LPS air-pouch model at 2.5 mg/kg by oral administration; procedure, shortened: as §3
Rattus norvegicus [11] = test: Inhibitory activity against PGE-2 on CMC-LPS air-pouch model at 2.5 mg/kg by oral administration; procedure, shortened: as §4
Rattus norvegicus [12] = test: Inhibitory activity against IL-1 on CMC-LPS air-pouch model at 2.5 mg/kg by oral administration; procedure, shortened: as §2
Rattus norvegicus [13] = test: % inhibition against arthritis on adjuvant-untreated paw in rats at 5 mg/kg by oral administration; procedure, shortened: as §5
Rattus norvegicus [14] = test: Inhibitory activity against PGE-2 on CMC-LPS air-pouch model at 10 mg/kg by oral administration; procedure, shortened: as §4

Row | Structure (SMILES) | inhibition in vivo at 3 mg/kg (Rattus norvegicus [1]) [%] | inhibition in vivo at 3 mg/kg (Rattus norvegicus [2]) [%] | IL-1 level (Rattus norvegicus [3]) [units/mL] | Wet weight (Rattus norvegicus [4]) [g] | inhibition in vivo at 3 mg/kg (Rattus norvegicus [5]) [%] | inhibition in vivo at 1 mg/kg (Rattus norvegicus [6]) [%] | inhibition in vivo at 2.5 mg/kg (Rattus norvegicus [7]) [%] | inhibition in vivo at 10 mg/kg (Rattus norvegicus [8]) [%] | inhibition in vivo at 10 mg/kg (Rattus norvegicus [9]) [%] | IL-1 level (Rattus norvegicus [10]) [units/mL] | inhibition in vivo at 2.5 mg/kg (Rattus norvegicus [11]) [%] | inhibition in vivo at 2.5 mg/kg (Rattus norvegicus [12]) [%] | inhibition in vivo at 5 mg/kg (Rattus norvegicus [13]) [%] | inhibition in vivo at 10 mg/kg (Rattus norvegicus [14]) [%]
1 | COc1ccc2c(c1)c(CC(=O)O)c(C)n2C(=O)c1ccc(Cl)cc1 [INDOMETHACIN] | < 25 | < 25 | 995 | 2.08 | 97 | 47.8 | – | – | – | – | – | – | – | –
2 | C[C@]12C=CC(=O)C=C1CC[C@@H]1[C@@H]2[C@@H](O)C[C@@]2(C)[C@H]1CC[C@]2(O)C(=O)CO [PREDNISOLONE] | – | – | – | – | – | – | 48 | 64 | 88 | 596 | 69 | 34 | 44.4 | 86
